From ChEMBL document CHEMBL1136011, “Nitric oxide releasing morpholine derivatives as hypolipidemic and antioxidant agents” (J Med Chem, 2002)

Tests used:
[1] = In vitro percentage release of nitric oxide.
Method in brief: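 Nitric oxide release measured spectrophotometrically at 540 nm with a commercial kit. Determinations at least in duplicate.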

Rattus norvegicus [2] = assay: Hypolipidemic activity as percentage decrease in plasma levels of the cholesterol at 56 uM/kg administered intraperitoneally in rats; format: functional
Method in brief: (§1)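 Hyperlipidemia induced in rats by Triton WR 1339 (200 mg/kg ip, aqueous solution). 1 h later, test agent 56 μmol/kg in saline given ip; controls receive saline alone. Blood is drawn from the aorta 24 h after Triton, and plasma total cholesterol, LDL-cholesterol and triglyceride are determined. Groups of four to six rats; Student's t-test.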

Rattus norvegicus [3] = assay: Hypolipidemic activity as percentage decrease in plasma levels of the LDL-cholesterol at 56 uM/kg administered intraperitoneally in rats; format: functional; method in brief: as §1
Rattus norvegicus [4] = assay: Hypolipidemic activity as percentage decrease in plasma levels of the triglyceride at 56 uM/kg administered intraperitoneally in rats; format: functional; method in brief: as §1
Rattus norvegicus [5] = assay: Hypolipidemic activity as percentage decrease in plasma levels of the LDL-cholesterol at 168 administered perorally in rats; format: functional
Method in brief: (§2)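 Test agent 168 μmol/kg given orally to rats 3 h before Triton WR 1339 (200 mg/kg ip, aqueous solution). Blood is drawn from the aorta 24 h after Triton, and plasma total cholesterol, LDL-cholesterol and triglyceride are determined. Groups of four to six rats; Student's t-test.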

Rattus norvegicus [6] = assay: Hypolipidemic activity as percentage decrease in plasma levels of the cholesterol at 168 administered perorally in rats; format: functional; method in brief: as §2
Rattus norvegicus [7] = assay: Hypolipidemic activity as percentage decrease in plasma levels of the triglyceride at 168 administered perorally in rats; format: functional; method in brief: as §2

% release of nitric oxide [1]	SMILES	Decrease (Rattus norvegicus [2]) [%]	Decrease (Rattus norvegicus [3]) [%]	Decrease (Rattus norvegicus [4]) [%]	Decrease (Rattus norvegicus [5]) [%]	Decrease (Rattus norvegicus [6]) [%]	Decrease (Rattus norvegicus [7]) [%]
27.2 µM µM-1	CN1CCOC(OCCCO[N+](=O)[O-])(c2ccccc2)C1 (stereo not drawn)	20	43	45			
4.6%	O=[N+]([O-])OCCCOC1(c2ccc(-c3ccccc3)cc2)CN2CCCCC2CO1 (stereo not drawn)	20	25	37			
17.3%	CN1CCOC(OCCCO[N+](=O)[O-])(c2ccc(-c3ccccc3)cc2)C1 (stereo not drawn)	63	47	85	36	40	54
1%	CN1CC(OCCCO[N+](=O)[O-])(c2ccc(-c3ccccc3)cc2)OC2CCCCC21 (stereo not drawn)	23	1	38			

More lines, now with the values behind:

SMILES	% release of nitric oxide [1]	Decrease (Rattus norvegicus [2]) [%]	Decrease (Rattus norvegicus [3]) [%]	Decrease (Rattus norvegicus [4]) [%]	Decrease (Rattus norvegicus [5]) [%]	Decrease (Rattus norvegicus [6]) [%]	Decrease (Rattus norvegicus [7]) [%]
CC(C)(Sc1cc(C(C)(C)C)c(O)c(C(C)(C)C)c1)Sc1cc(C(C)(C)C)c(O)c(C(C)(C)C)c1 [PROBUCOL]		18	18	11			
CC(=O)N[C@@H](C(=O)O)C(C)(C)SN=O	56.7%						
